# Reference: ChEMBL document CHEMBL1806410, “Design and synthesis of pyridine-substituted itraconazole analogues with improved antifungal activities, water solubility and bioavailability” (Bioorg Med Chem Lett, 2011)
# How the values were obtained:
# Candida albicans [1] = test: Antifungal activity against Candida albicans JLC 30364 by broth microdilution method; format: functional
# Outline: (§1)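 MICs were determined by broth microdilution following NCCLS guidelines (M38-P for filamentous fungi). The panel covered four yeast species and two Aspergillus species, with two strains per species. Itraconazole served as positive control.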
# Candida albicans [2] = test: Antifungal activity against Candida albicans JLC 31374 by broth microdilution method; format: functional; outline: as §1
# Candida parapsilosis [3] = test: Antifungal activity against Candida parapsilosis JLC 30365 by broth microdilution method; format: functional; conditions: Lodderomyces parapsilosis; outline: as §1
# Candida parapsilosis [4] = test: Antifungal activity against Candida parapsilosis JLC 30275 by broth microdilution method; format: functional; conditions: Lodderomyces parapsilosis; outline: as §1
# Pichia kudriavzevii [5] = test: Antifungal activity against Candida krusei JLC 30366 by broth microdilution method; format: functional; outline: as §1
# Pichia kudriavzevii [6] = test: Antifungal activity against Candida krusei JLC 30386 by broth microdilution method; format: functional; outline: as §1
# Cryptococcus neoformans [7] = test: Antifungal activity against Cryptococcus neoformans JLC 50122 by broth microdilution method; format: functional; outline: as §1
# Cryptococcus neoformans [8] = test: Antifungal activity against Cryptococcus neoformans JLC 50123 by broth microdilution method; format: functional; outline: as §1
# Aspergillus fumigatus [9] = test: Antifungal activity against Aspergillus fumigatus JLC 30506 by broth microdilution method; format: functional; outline: as §1
# Aspergillus fumigatus [10] = test: Antifungal activity against Aspergillus fumigatus JLC 30883 by broth microdilution method; format: functional; outline: as §1
# Aspergillus flavus [11] = test: Antifungal activity against Aspergillus flavus JLC 30784 by broth microdilution method; format: functional; outline: as §1
# Aspergillus flavus [12] = test: Antifungal activity against Aspergillus flavus JLC 40437 by broth microdilution method; format: functional; outline: as §1
# [13] = Half life in rat at 10 mg/kg, po administered as single dose; format: ADME, organism-based; parameters: dose 10 mg/kg, route oral; conditions: in vivo
# Outline: (§2)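 Rats received a single dose of compound, either oral (10 mg/kg) or intravenous (10, 5 or 2.5 mg/kg). Plasma levels were followed, and the reported parameters were Cmax, Tmax, AUC0–t, half-life, clearance and bioavailability (F).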
# [14] = Half life in rat at 10 mg/kg, iv administered as single dose; format: ADME, organism-based; parameters: dose 10 mg/kg, route intravenous; conditions: in vivo; outline: as §2
# [15] = Clearance in rat at 10 mg/kg, iv administered as single dose; format: ADME, organism-based; parameters: dose 10 mg/kg, route intravenous; conditions: in vivo; outline: as §2
# [16] = Oral bioavailability in rat at 10 mg/kg, administered as single dose; format: ADME, organism-based; conditions: in vivo; outline: as §2
# [17] = Solubility of the compound in water at pH 1.2; format: physicochemical; conditions: water, read-out: solubility
# [18] = Solubility of the compound in water at pH 7.4; format: physicochemical; conditions: buffer, BLD = below limit of detection
# [19] = Cmax in rat at 10 mg/kg, po administered as single dose; format: ADME, organism-based; parameters: dose 10 mg/kg, route oral; conditions: in vivo; outline: as §2
# [20] = Tmax in rat at 10 mg/kg, po administered as single dose; format: ADME, organism-based; parameters: dose 10 mg/kg, route oral; conditions: in vivo; outline: as §2
# [21] = AUC (0 to t) in rat at 10 mg/kg, po administered as single dose; format: ADME, organism-based; parameters: dose 10 mg/kg, route oral; conditions: plasma; outline: as §2
# [22] = AUC (0 to t) in rat at 10 mg/kg, iv administered as single dose; format: ADME, organism-based; parameters: dose 10 mg/kg, route intravenous; conditions: plasma; outline: as §2
# [23] = Half life in rat at 5 mg/kg, iv administered as single dose; format: ADME, organism-based; parameters: dose 5 mg/kg, route intravenous; conditions: in vivo; outline: as §2
# [24] = Clearance in rat at 5 mg/kg, iv administered as single dose; format: ADME, organism-based; parameters: dose 5 mg/kg, route intravenous; conditions: in vivo; outline: as §2
# [25] = AUC (0 to t) in rat at 5 mg/kg, iv administered as single dose; format: ADME, organism-based; parameters: dose 5 mg/kg, route intravenous; conditions: plasma; outline: as §2
MIC (Candida albicans [1]) [µg/mL],MIC (Candida albicans [2]) [µg/mL],MIC (Candida parapsilosis [3]) [µg/mL],MIC (Candida parapsilosis [4]) [µg/mL],MIC (Pichia kudriavzevii [5]) [µg/mL],MIC (Pichia kudriavzevii [6]) [µg/mL],MIC (Cryptococcus neoformans [7]) [µg/mL],MIC (Cryptococcus neoformans [8]) [µg/mL],MIC (Aspergillus fumigatus [9]) [µg/mL],MIC (Aspergillus fumigatus [10]) [µg/mL],MIC (Aspergillus flavus [11]) [µg/mL],MIC (Aspergillus flavus [12]) [µg/mL],SMILES,also measured
< 0.0625,< 0.0625,0.0625,0.0625,0.0625,0.0625,< 0.0625,< 0.0625,1,1,0.25,0.25,O=c1n(-c2ccc(N3CCN(c4ccc(OC[C@H]5CO[C@](Cn6cncn6)(c6ccc(F)cc6F)O5)cc4)CC3)nc2)cnn1CCCO,–
< 0.0038,< 0.0038,0.25,0.25,0.125,0.125,0.5,0.5,0.0625,0.0625,0.25,0.25,CCC(C)n1ncn(-c2ccc(N3CCN(c4ccc(OC[C@H]5CO[C@](Cn6cncn6)(c6ccc(F)cc6F)O5)cc4)CC3)nc2)c1=O (some centres undefined),–
< 0.0038,< 0.0038,0.25,0.25,0.5,0.5,0.25,0.25,0.125,0.125,0.25,0.25,O=c1n(-c2ccc(N3CCN(c4ccc(OC[C@H]5CO[C@](Cn6cncn6)(c6ccc(F)cc6F)O5)cc4)CC3)nc2)cnn1Cc1ccccc1,–
0.0075,0.0075,0.125,0.125,0.0625,0.0625,0.25,0.25,0.25,0.25,0.125,0.125,CC(C)n1ncn(-c2ccc(N3CCN(c4ccc(OC[C@H]5CO[C@](Cn6cncn6)(c6ccc(F)cc6F)O5)cc4)CC3)nc2)c1=O,half-life [13]: 1.26 h; half-life [14]: 4.18 h; clearance [15]: 21.2 mL/min/kg; bioavailability [16]: 35%; solubility [17]: 1680 µg/mL; solubility [18]: BLD; Cmax [19]: 712 ng/mL; Tmax [20]: 1.88 h; AUC(0-t) [21]: 2710 ng·h/mL; AUC(0-t) [22]: 7730 ng·h/mL
0.03,0.03,0.125,0.125,0.0625,0.0625,0.5,0.5,0.25,0.25,0.0625,0.0625,CC(C)Cn1ncn(-c2ccc(N3CCN(c4ccc(OC[C@H]5CO[C@](Cn6cncn6)(c6ccc(F)cc6F)O5)cc4)CC3)nc2)c1=O,half-life [13]: 2.18 h; half-life [23]: 1.43 h; clearance [24]: 23.5 mL/min/kg; bioavailability [16]: 21.7%; solubility [17]: 2330 µg/mL; Cmax [19]: 392 ng/mL; Tmax [20]: 2 h; AUC(0-t) [21]: 1610 ng·h/mL; AUC(0-t) [25]: 3710 ng·h/mL
0.0625,0.0625,0.5,0.5,0.25,0.25,0.125,0.125,0.125,0.125,0.125,0.125,CC(C)(CO)Cn1ncn(-c2ccc(N3CCN(c4ccc(OC[C@H]5CO[C@](Cn6cncn6)(c6ccc(F)cc6F)O5)cc4)CC3)nc2)c1=O,–
0.0625,0.0625,2,–,0.125,0.125,0.0625,0.0625,> 32,> 32,> 0.5,> 0.5,CC(CO)Cn1ncn(-c2ccc(N3CCN(c4ccc(OC[C@H]5CO[C@](Cn6cncn6)(c6ccc(F)cc6F)O5)cc4)CC3)nc2)c1=O (some centres undefined),–
< 0.0625,< 0.0625,< 0.0625,< 0.0625,> 2,> 2,< 0.0625,< 0.0625,1,1,0.25,0.25,CC(CO)n1ncn(-c2ccc(N3CCN(c4ccc(OC[C@H]5CO[C@](Cn6cncn6)(c6ccc(F)cc6F)O5)cc4)CC3)nc2)c1=O (some centres undefined),–
